Screening data as filed in PubChem.
APP 5'UTR act: activates APP 5'UTR luciferase reporter; 190,000 tested, 1% active; activation, % at 2 µM; SH-SY5Y APP 5'UTR luciferase reporter, luminescence; zero percent = DMSO vehicle wells; AID 1276;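 active means activation above a set limit, based on mean plus 3 SD of controls, cut at about 140% in these data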
STAT3 activator: increases IL-6 driven STAT3 reporter signal; AID 871; 190,000 tested, 0.91% active; U3A cells, IL-6 STAT3-luciferase reporter, luminescence; 100% = signal with IL-6 EC80 alone; activation (% of control), % at 5.6 µM;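 active means activation above the screen-wide mean of compound activation plus 3 SD, cut at about 130% in these data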;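 further: 0% = background luminescence of wells with medium and substrate only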
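Material: human U3A cells carrying STAT3-luciferase construct. Measured by: reporter luminescence signal. Timing: compound 1 h, then IL-6 6 h at 37 °C.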
STAT1 activator: activators of IFN-gamma induced STAT1 signaling; activation (% of control), % at 5.5 µM; NIH 3T3 STAT1-luciferase reporter, luminescence; 100% = IFN-gamma alone, no compound; 200,000 tested, 2.6% active; AID 932;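 active means activation above the screen-wide mean activation plus 3 SD, cut at about 130% in these data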;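 further: raw ratio to IFN-gamma control signal so 100% means no change and 0% no light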
NF-kB neuron act: compounds increasing NF-kB expression in human neuronal cells | NF-kB reporter expression; hits give high values | fold change at 12.5 µM | 190,000 tested, 1.6% active; in the data active means fold change above about 3.3
STAT3 inh-1: STAT3 signaling inhibition | U3A cells, IL-6 STAT3-luciferase reporter, luminescence; host cell line lacks STAT1 | inhibition, % at 5.5 µM | 190,000 tested, 0.89% active | AID 862;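 active means inhibition above the mean inhibition across all screened compounds plus 3 SD, cut at about 44% in these data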;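 further: 0% = DMSO only wells and 100% = 100 µM nifuroxazide control wells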
STAT1 blocker: inhibitors of IFN-gamma induced STAT1 signaling | 200,000 tested, 0.35% active | NIH 3T3 STAT1-luciferase reporter, luminescence | inhibition, % at 5.5 µM;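 active means inhibition above a set limit, the mean inhibition across all tested compounds plus 3 SD, cut at about 34% in these data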;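 further: 0% = IFN-gamma with DMSO and 100% = IFN-gamma with 300 µM nifuroxazide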
STAT3 inh-2: confirmation of STAT3 signaling inhibitors | shares compounds with STAT3 inh-1 | U3A cells, IL-6 STAT3 luciferase reporter, luminescence; cell line lacks STAT1 | inhibition, % at 5.7 µM | AID 1265 | 1,200 tested, 45% active;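 active means inhibition above the hit cutoff computed for the primary STAT3 screen, cut at about 44% in these data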;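 further: 0% = IL-6 plus DMSO and 100% = IL-6 plus nifuroxazide control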
NFkB inh 2: NF-kappaB inhibition in STAT3 inhibitor counter-screen | shares compounds with STAT3 inh-1 | HEK293T NF-kB luciferase reporter, TNF-alpha induced | inhibition, % at 5.7 µM | 1,200 tested, 36% active | AID 1308;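 active means inhibition above the mean of solvent-only control wells plus 3 SD, cutoff set per campaign, cut at about 13% in these data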;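 further: 0% = TNF-alpha with DMSO and 100% = TNF-alpha with MG high control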
STAT1 inh 2: inhibits STAT1, counter-screen to STAT3 inhibitors | inhibition, % at 5.7 µM | NIH 3T3 STAT1-luciferase reporter, IFN-gamma induced, luminescence | 1,200 tested, 27% active | shares compounds with STAT3 inh-1;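 active means inhibition above the mean plus 3 SD of solvent-only control wells, limit set per screening run, cut at about 16% in these data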;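 further: 0% = DMSO with IFN-gamma and 100% = nifuroxazide control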
* marks the source's active call; other numbers are inactive results; nt = not tested or not shown. Compounds with a hit are over-represented: about 4.9% of the library has one in this group of screens.

SMILES	APP 5'UTR act	STAT3 activator	STAT1 activator	NF-kB neuron act	STAT3 inh-1	STAT1 blocker	others
CC(=O)Nc1ccc(S(=O)(=O)Oc2ccc(N3C(=O)C4CCCCC4C3=O)cc2)cc1 (stereo not drawn)	5	43	84	0.94	73*	17	STAT3 inh-2=61*;NFkB inh 2=20*;STAT1 inh 2=19*
c1ccc(-c2cc3c(nn2)CCc2nonc2-3)cc1	10	80	104	1.2	26	-5
Cc1nc(SCC(=O)c2ccc(Cl)cc2)c([N+](=O)[O-])[nH]1	20	103	101	0.98	4	-1
COC(=O)c1sccc1NC(=O)CN(C)NS(=O)(=O)c1ccc(F)cc1	11	99	102	0.97	4	-2
O=C(NCc1ccccn1)C1CCN(S(=O)(=O)c2cc(Cl)ccc2Cl)CC1	7	99	95	0.98	3	5
COc1cccc(CNC(=O)c2cc3c(C)nc4ccccc4c3o2)c1	-11	68	88	0.41	46*	14	STAT3 inh-2=23;NFkB inh 2=-2;STAT1 inh 2=2
COc1ccccc1NC(=O)COC(=O)/C=C/c1ccc2c(c1)OCO2	-3	111	116	2	-3	-20
Cc1ccc(NC(=O)c2snc3ccc(Cl)cc23)cc1C	92	116	130*	1.7	-14	-34
COc1ccc(-c2cc(=O)c3cc(OC)ccc3o2)cc1	155*	42	122	5.3*	73*	-25	STAT3 inh-2=53*;NFkB inh 2=31*;STAT1 inh 2=-47
CCCC(C)NC(=O)Cc1ccccc1[N+](=O)[O-] (stereo not drawn)	11	126	96	1.1	-30	4
CCCCNc1cc(C)nc(NCc2ccccc2)n1	12	64	70	1.7	44*	32	STAT3 inh-2=35;NFkB inh 2=13*;STAT1 inh 2=27*
COc1ccc(-c2ccc3ccccc3n2)cc1	206*	55	78	10*	55*	23	STAT3 inh-2=18;NFkB inh 2=-23;STAT1 inh 2=-107
Cc1nn2cc(-c3ncc(C(F)(F)F)cc3Cl)cnc2c1Br	505*	63	129*	0.92	47*	-32	STAT3 inh-2=47*;NFkB inh 2=10;STAT1 inh 2=-43
Cc1ccc(Cl)cc1N1CCN(C(=O)COc2ccc(S(=O)(=O)NC(C)C)cc2)CC1	45	55	90	0.71	60*	11	STAT3 inh-2=49*;NFkB inh 2=10;STAT1 inh 2=10
CCOC(=O)c1sc(NC(=O)c2cc3c(s2)CCC(C)C3)nc1C (stereo not drawn)	16	54	98	1.7	56*	2	STAT3 inh-2=-7;NFkB inh 2=-9;STAT1 inh 2=-43
CC(NS(=O)(=O)/C=C/c1ccccc1)c1ccccc1 (stereo not drawn)	-8	103	101	1.2	-4	-1
Cc1cc(-c2ccccc2)n2ncc(-c3ccccc3)c2n1	166*	60	143*	1.4	50*	-49	STAT3 inh-2=0;NFkB inh 2=-15;STAT1 inh 2=-134
O=C(CSc1nnc(Cn2nnc3ccccc32)o1)N(Cc1ccc(Cl)cc1)c1ccccc1	nt	55	95	0.69	53*	18	STAT3 inh-2=45*;NFkB inh 2=13*;STAT1 inh 2=19*
COC(=O)c1ccccc1NC(=O)CNc1cc(OC)c(OC)cc1C	-1	58	78	0.96	51*	24	STAT3 inh-2=65*;NFkB inh 2=18*;STAT1 inh 2=26*
COc1ccc2oc3cc(C)[n+]([O-])c(-c4ccc(Cl)cc4)c3c2c1	-8	93	92	1.1	9	8
COc1ccc(C)cc1-n1nnnc1SCn1nnc2ccccc2c1=O	-2	59	77	0.43	54*	25	STAT3 inh-2=44*;NFkB inh 2=7;STAT1 inh 2=16
O=C(Nc1nc(-c2ccccc2)cs1)c1ccc(N2CCOCC2)c([N+](=O)[O-])c1	-8	38	86	0.36	72*	15	STAT3 inh-2=77*;NFkB inh 2=23*;STAT1 inh 2=16*
CCCC(=O)Nc1ccc2oc(=O)ccc2c1	-12	107	108	1.5	3	-10
CS(=O)(=O)c1cnc2c(S(=O)(=O)c3ccccc3)cnn2c1N	9	105	100	1	-1	-1
Clc1ccccc1-c1nnc(-c2ccc3c(c2)OCO3)o1	125	66	111	7.4*	44*	-14	STAT3 inh-2=11;NFkB inh 2=-26;STAT1 inh 2=-106
SMILES	APP 5'UTR act	STAT3 activator	STAT1 activator	NF-kB neuron act	STAT3 inh-1	STAT1 blocker	others
O=S(=O)(Cc1cc(N2CCOCC2)nc(-c2ccccn2)n1)c1ccccc1	-15	104	109	1.5	-2	-9
O=C(COC(=O)c1cccs1)c1ccc2c(c1)OCCO2	134	55	96	3.1	54*	17	STAT3 inh-2=19;NFkB inh 2=-6;STAT1 inh 2=-40
Cc1cccc(NC(=O)c2ccc(CN3CCN(Cc4ccccc4)CC3)cc2)c1	11	48	93	1.2	63*	6	STAT3 inh-2=62*;NFkB inh 2=14*;STAT1 inh 2=-7
O=C1CCCC(=O)C1C(=O)C1CCN(S(=O)(=O)c2ccccc2)CC1	11	101	101	1.4	10	-2
Cc1ncoc1C(=O)Nc1nccs1	0	98	101	1.1	6	-1
CC(=O)c1cnc2c(-c3ccccc3)cnn2c1C	13	85	121	1.3	21	-23
Cc1c(Cl)cnc(NC(=O)COC(=O)c2ccc3ncsc3c2)c1Cl	-6	58	87	1.1	50*	15	STAT3 inh-2=35;NFkB inh 2=12;STAT1 inh 2=8
Cc1cc(C)nc(NS(=O)(=O)c2ccc(NC(=O)c3ccc4c(c3)OCCO4)cc2)n1	24	112	101	0.95	-4	-1
Cc1nn(C)c(Cl)c1S(=O)(=O)N1CCC(CO)(CCc2ccccc2)CC1	25	102	97	1.2	5	1
Cc1ccc(C)c(C(=O)CSc2nnnn2C(C)C)c1	-14	90	109	1.7	16	-10
Cc1ccc(O)c(NC(=S)NC(=O)c2ccccc2Cl)c1	28	114	106	1.9	-16	-7
Cc1ccc(NC(=O)c2ccc3c(c2)nnn3C)cc1	45	86	115	1.9	23	-17
Cn1cccc1-c1cc(C(=O)N/N=C/c2cccc(O)c2)[nH]n1	16	106	114	1.8	-4	-16
COc1ccccc1C(=O)NCc1ccc(-c2nc3ccccc3s2)cc1	34	56	91	0.6	51*	9	STAT3 inh-2=-17;NFkB inh 2=9;STAT1 inh 2=-81
NC(=O)c1ccsc1NC(=O)c1ccc(N2CCCC2=O)cc1	175*	51	90	1.2	62*	10	STAT3 inh-2=13;NFkB inh 2=-24;STAT1 inh 2=-100
COc1ccc(C(=O)/C=C/Nc2cccc(O)c2)cc1	195*	22	108	14*	93*	4	STAT3 inh-2=80*;NFkB inh 2=16*;STAT1 inh 2=14
CC(C)C(=O)Nc1ccc2nn(-c3ccccc3)nc2c1	234*	63	116	1.1	48*	-19	STAT3 inh-2=15;NFkB inh 2=-34;STAT1 inh 2=-155
CCc1nc(Nc2ccc(OC)c(OC)c2)c2nnn(Cc3ccccc3Cl)c2n1	-10	46	78	1.4	67*	24	STAT3 inh-2=58*;NFkB inh 2=17*;STAT1 inh 2=19*
CN=c1scc(C)n1/N=C/c1ccc2c(c1)OCO2	209*	63	120	8.6*	49*	-22	STAT3 inh-2=14;NFkB inh 2=-22;STAT1 inh 2=-130
CCOc1ccccc1-n1nnnc1SC(C)C(=O)OC (stereo not drawn)	-5	108	95	1.1	-6	4
CSc1ccc(-c2nc(CN3CCCCC3c3cccnc3)c(C)o2)cc1 (stereo not drawn)	-3	102	98	nt	3	0
Cn1ccnc1SCC(=O)Nc1cccc(C(F)(F)F)c1	11	88	107	1.5	20	-6
